# Results taken from ChEMBL document CHEMBL1148971, “Bioactive rearranged and halogenated semisynthetic derivatives of the marine natural product sarcophine” (J Nat Prod, 2004).
# Active and inactive are the calls of the source. The rule behind the calls is not given here.
# Experiments:
# Format in all cases: functional, cell-based
# +SA cell [1] = assay: Antiproliferative activity against mouse +SA cells assessed as decrease in cell growth up to 100 uM after 4 days by MTT assay
# Summary of the method: (§1)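 Highly malignant +SA mouse mammary epithelial cells were grown in serum-free medium with 10 ng/mL EGF and 10 µg/mL insulin as mitogens. Cells were seeded at 5 × 10^4 cells/well, 6 wells per group, and fed medium containing compound over 0.01-1000 µM for 4 days. Viable cell number was read by MTT colorimetric assay and reported as mean cell count/well + SEM.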
# +SA cell [2] = assay: Antiproliferative activity against mouse +SA cells assessed as decrease in cell growth at 0 to 10 uM after 4 days by MTT assay; summary of the method: as §1
# +SA cell [3] = assay: Antiproliferative activity against mouse +SA cells assessed as decrease in cell growth at 100 to 1000 uM after 4 days by MTT assay; summary of the method: as §1
Compound,Activity (+SA cell [1]),Activity (+SA cell [2]),Activity (+SA cell [3])
CC1=C2CC/C(C)=C/CC/C(C)=C/CC/C(C)=C/[C@@H]2OC1=O,Active,,
CC1=C2CC[C@@](C)(O)CCC[C@](C)(O)[C@@H]3CC[C@@](C)(C[C@@H]2OC1=O)O3 (relative stereo),inactive,,
CC1=C2CC[C@H](C)[C@@H]3CC[C@](C)(O)[C@H](CC/C(C)=C/[C@@H]2OC1=O)O3 (relative stereo),inactive,,
CC1=C2CC[C@]3(C)O[C@@H](CC/C(C)=C/[C@@H]2OC1=O)[C@@](C)(O)CC[C@H]3Br (relative stereo),inactive,,
CC1=C2CC[C@]3(C)O[C@@H](CC/C(C)=C/[C@@H]2OC1=O)[C@@](C)(O)CC[C@@H]3Br (relative stereo),Active,,
CC1=C2CC/C(C)=C/CC[C@@H](C)C(=O)CC/C(C)=C/[C@@H]2OC1=O,inactive,,
CC1=C2CC[C@H](C)[C@H]3CC[C@](C)(O)[C@H](CC/C(C)=C/[C@@H]2OC1=O)O3 (mixture of isomers),inactive,,
CC1=C2CC[C@H](C)[C@@H]3CC[C@](C)(O)[C@H](CC[C@@](C)(O)C[C@@H]2OC1=O)O3 (relative stereo),inactive,,
CC1=C2CC/C(C)=C/CC[C@]3(C)O[C@H]3CC/C(C)=C/[C@@H]2OC1=O,,inactive,Active
